The record followed here is ChEMBL document CHEMBL4033782, “Structural Modification of Natural Product Tanshinone I Leading to Discovery of Novel Nitrogen-Enriched Derivatives with Enhanced Anticancer Profile and Improved Drug-like Properties” (J Med Chem, 2018).

Data set [1] can be described thus: Aqueous solubility of the compound by HPLC method. The format is physicochemical. The conditions noted are these: buffer. An outline of the steps:
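Solubility determined by an HPLC method, with one-point calibration against standards of known concentration. Mean ± SD of at least three independent experiments.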

Data set [2] in a line: Half life in Sprague-Dawley rat at 3.90 mg/kg, po by LC-ESI-MS/MS analysis. The format is ADME, organism-based. To be noted: in vivo, 3.9 mg/kg.
The nature of data set [3]: Oral bioavailability in Sprague-Dawley rat at 3.90 mg/kg by LC-ESI-MS/MS analysis. In kind it is ADME, organism-based. To be noted: in vivo, 3.9 mg/kg.
The next data set concerns KB. As to the kind of experiment: Antiproliferative activity against human KB cells after 72 hrs by sulforhodamine B assay. The format is functional, cell-based. The essentials:
(§1)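 Cells grown in ATCC-specified medium with 10% heat-inactivated FBS, penicillin/streptomycin and 10 mM Hepes, at 37 °C under 5% CO2. Seeded, cultured overnight, then exposed to gradient concentrations for 72 h. Growth read by SRB staining; inhibition % = [1−(A450 treated/A450 control)]×100. IC50 obtained by the Logit method from independent experiments.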
(In SRB staining, fixed cells bind dye roughly in proportion to their protein.)

Data set [4] is described as follows: Antiproliferative activity against human KB/VCR cells after 72 hrs by sulforhodamine B assay. In kind it is functional, cell-based. An outline of the steps: as §1
Data set [5] in a line: Half life in human liver microsomes at 0.1 uM up to 60 mins by LC-MS/MS analysis. The format is ADME, microsome. An outline of the steps: (§2)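 Compound at 0.1 μM final (0.01% DMSO, 0.005% BSA) incubated at 37 °C with human, rat or mouse liver microsomes (0.33 mg/mL protein) in 0.1 M Tris/HCl pH 7.4, with 5 mM MgCl2 and 1 mM NADPH. Samples taken at 0, 7, 17, 30 and 60 min, quenched by methanol precipitation, centrifuged, and parent measured by LC-MS/MS. T1/2 and Clint derived.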
For orientation: Liver microsomes are vesicles of endoplasmic reticulum, rich in cytochrome P450 enzymes.

The nature of data set [6]: Half life in rat liver microsomes at 0.1 uM up to 60 mins by LC-MS/MS analysis. In kind it is ADME, microsome. An outline of the steps: as §2
Data set [7] has as its system Liver. Briefly: Half life in mouse liver microsomes at 0.1 uM up to 60 mins by LC-MS/MS analysis. In kind it is ADME, microsome. The conditions noted are these: microsomes, 1 h, 0.1 µM. The essentials:
as §2

Data set [8] relates to Liver. Briefly: Intrinsic clearance in human liver microsomes assessed as per mg protein up to 60 mins by LC-MS/MS analysis. The format is ADME, microsome. To be noted: 1 h. The essentials: as §2
In data set [9] the test system is Liver. Briefly: Intrinsic clearance in rat liver microsomes assessed per mg protein up to 60 mins by LC-MS/MS analysis. The format is ADME, microsome. To be noted: 1 h. The essentials:
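Liver microsomes (0.33 mg/mL protein) in 0.1 M Tris/HCl pH 7.4 with 5 mM MgCl2, 1 mM NADPH, compound at 0.1 μM final (0.01% DMSO, 0.005% BSA), 37 °C; samples at 0, 7, 17, 30, 60 min quenched in methanol, centrifuged, LC-MS/MS; T1/2 and Clint per g protein derived.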

Data set [10] has as its system Liver. Briefly: Intrinsic clearance in mouse liver microsomes assessed per mg protein up to 60 mins by LC-MS/MS analysis. In kind it is ADME, microsome. The conditions noted are these: 1 h. The essentials: as §2
Data set [11] deals with HCT-116. As to the kind of experiment: Induction of apoptosis in human HCT116 cells assessed as early apoptotic cells at 2 uM after 48 hrs by Annexin V-FITC/propidium iodide staining-based FACS analysis (reference value: 2.35%). The format is functional. On the technique in general: In flow cytometry, cells or beads pass a laser one at a time.
For data set [12], the system named is HCT-116. As to the kind of experiment: Induction of apoptosis in human HCT116 cells assessed as late apoptotic cells at 2 uM after 48 hrs by Annexin V-FITC/propidium iodide staining-based FACS analysis (reference value: 5.74%). In kind it is functional.
Data set [13] relates to HCT-116. As to the kind of experiment: Induction of apoptosis in human HCT116 cells pretreated with Z-VAD-FMK pan-caspase inhibitor for 1 hr assessed as early apoptotic cells at 2 uM after 48 hrs by Annexin V-FITC/propidium iodide staining-based FACS analysis (reference value: 1.34%). In kind it is functional. Also noted: scale not given: the % may be the effect or the level left.

Data set [14] deals with HCT-116. Briefly: Induction of apoptosis in human HCT116 cells pretreated with Z-VAD-FMK pan-caspase inhibitor for 1 hr assessed as late apoptotic cells at 2 uM after 48 hrs by Annexin V-FITC/propidium iodide staining-based FACS analysis (reference value: 3.15%). The format is functional. Also noted: scale not given: the % may be the effect or the level left.
For data set [15], the system named is HCT-116. As to the kind of experiment: Induction of apoptosis in human HCT116 cells assessed as cleavage of PARP at 2 uM after 48 hrs by Western blot analysis. The format is functional, cell-based. An outline of the steps:
(§3)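 HCT116 cells, with or without a 1 h pretreatment with 20 μM Z-VAD-FMK, exposed for 48 h. Lysed on ice in Hepes/NaCl/Triton X-100 buffer with protease/phosphatase inhibitors and clarified at 12,000×g. Equal protein run by SDS-PAGE, blotted to nitrocellulose, probed overnight at 4 °C for PARP, caspase 3, caspase 7 and β-actin. HRP secondaries, ECL detection.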

The test system of data set [16] is HCT-116. Briefly: Induction of apoptosis in human HCT116 cells assessed as activation of caspase 3/7 at 2 uM after 48 hrs by Western blot analysis. The format is functional, cell-based. The essentials: as §3
Data set [17] relates to HCT-116. As to the kind of experiment: Induction of apoptosis in human HCT116 cells pretreated with Z-VAD-FMK pan-caspase inhibitor for 1 hr assessed as activation of caspase 3/7 at 2 uM after 48 hrs by Western blot analysis. In kind it is functional, cell-based. An outline of the steps: as §3
Data set [18] deals with HCT-116. As to the kind of experiment: Induction of apoptosis in human HCT116 cells pretreated with Z-VAD-FMK pan-caspase inhibitor for 1 hr assessed as cleavage of PARP at 2 uM after 48 hrs by Western blot analysis. The format is functional, cell-based. The essentials:
as §3

In data set [19] the test system is HCT-116. Briefly: Induction of apoptosis in human HCT116 cells assessed as activation of caspase 3/7 at 1.0 to 4.0 uM after 24 hrs by Caspase-Glo 3/7 assay.

Active and inactive are the calls of the source. The rule behind the calls is not given here. Where only a bound is given, the exact number is not on record here.

For orientation: solubility means the concentration that dissolves in the medium under given conditions. As usually defined, the half-life is how long it takes for the measured level to halve. As a reminder, the bioavailability is the share of a dose that reaches the circulation, judged against a reference dose that is usually intravenous. The term IC50 denotes the concentration at which inhibition is half-maximal.

As to `Cc1coc2c1C(=O)C(=O)c1c-2ccc2c(C)cccc12` [TANSHINONE I], the solubility in data set [1] is less than 0.1 µg/mL. In data set [2], this molecule gave a half-life of 10.2 min. Further, the bioavailability in data set [3] was found to be 0%. In addition, the IC50 was determined as 5.87 µM in the data set with KB and 4.4 µM in data set [4]. The half-life at 0.1 µM in data set [5] turned out to be 6.45 min; in data set [6], 2.51 min. Moreover, the t1/2 result in the data set on Liver [7] is on record as “Nd(Unstable)”. Also, the intrinsic clearance is 325 mL/min/g in the data set on Liver [8], 836 mL/min/g in the data set on Liver [9] and “Nd(Unstable)” in the data set with Liver [10]. In addition, the Activity in the data set on HCT-116 [11] is 3.81%; in the data set on HCT-116 [12] it was 5.46%; in the data set with HCT-116 [13], 4.24%; in the data set with HCT-116 [14], 7.11%. The outcome in the data set on HCT-116 [15], in the data set on HCT-116 [16], in the data set with HCT-116 [17], in the data set with HCT-116 [18] and in the data set with HCT-116 [19] was inactive.
